SMILES strings stand for the structures. Where only a bound is given, the exact number is not on record here.

Data on 14 compounds can be found in ChEMBL document CHEMBL1144477, “Design, synthesis and cytotoxic properties of novel 1-[4-(2-alkylaminoethoxy)phenylcarbonyl]-3,5-bis(arylidene)-4-piperidones and related compounds” (Eur J Med Chem, 2007).

Common to all, as to type: cell-based
A short description of experiment [1]: Cytotoxicity against human Molt4/C8 cells. Conditions: MOLT-4. The gist of the method: (§1)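 Human Molt 4/C8 and CEM T-lymphocytes and murine L1210 cells were each exposed to at least three compound concentrations at 37 °C for 48 h. Growth inhibition was then measured, and IC50 values were derived from it.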
Experiment [2] has as its system CCRF-CEM. The experiment can be described thus: Cytotoxicity against human CEM cells. The procedure, abridged:
as §1

Experiment [3] deals with L1210. The experiment can be described thus: Cytotoxicity against […] mouse L1210 cells. The procedure, abridged: as §1
Experiment [4] deals with HCT-15. The experiment can be described thus: Cytotoxicity against human HCT15 cells.
For experiment [5], the system named is HCT-116. The experiment can be described thus: Cytotoxicity against human HCT116 cells.
In experiment [6] the test system is KM12. The experiment can be described thus: Cytotoxicity against human KM12 cells.
Experiment [7] deals with SW-620. The experiment can be described thus: Cytotoxicity against human SW620 cells.
In experiment [8] the test system is K562. The experiment can be described thus: Cytotoxicity against human K562 cells.
Experiment [9] in a line: Cytotoxicity against human RPMI8226 cells. The settings on record: RPMI-8226.
Experiment [10] in a line: Cytotoxicity against human HL60 (TB) cells. The settings on record: HL-60.
Experiment [11] is described as follows: Cytotoxicity against human NCI49 cell lines.
Experiment [12] deals with COLO 205. The experiment can be described thus: Cytotoxicity against human COLO205 cells.

A word on the IC50: it is the concentration at which inhibition is half-maximal. Higher therefore signals lower potency. For `O=C1/C(=C/c2ccccc2)CN(C(=O)c2ccc(OCCN3CCCCC3)cc2)C/C1=C\c1ccccc1`, the results for the IC50 in experiment [1], in experiment [2] and in [3] were 1480 nM, 1160 nM and 8400 nM, respectively.
The corresponding values for `CCN(CC)CCOc1ccc(C(=O)N2C/C(=C\c3ccc(Cl)cc3)C(=O)/C(=C/c3ccc(Cl)cc3)C2)cc1` are 18300 nM, 12300 nM and 47300 nM.
Take `O=C1/C(=C/c2ccccc2)CN(C(=O)c2ccc(OCCN3CCOCC3)cc2)C/C1=C\c1ccccc1`: the IC50 in experiment [4] was 1450 nM; in experiment [5], 339 nM; in [6], 129 nM; in experiment [7], 191 nM; in [8], 158 nM; in experiment [9], 123 nM. In addition, the 50% inhibitory concentration (IC50) was 562 nM in [10]; more than 2630 nM in experiment [11]; 8420 nM in experiment [1]; 6840 nM in [2]; 222000 nM in [3]; 22900 nM in [12].
As for `CN(C)CCOc1ccc(C(=O)N2C/C(=C\c3ccc([N+](=O)[O-])cc3)C(=O)/C(=C/c3ccc([N+](=O)[O-])cc3)C2)cc1`, the IC50 was 314 nM in [1], 319 nM in experiment [2] and 5190 nM in experiment [3].
`COc1ccc(C(=O)N2C/C(=C\c3ccccc3)C(=O)/C(=C/c3ccccc3)C2)cc1`: the IC50 in [1] turned out to be 2390 nM; in experiment [2], 5000 nM; in experiment [3], 37800 nM.
As to `CC[N+](C)(CC)CCOc1ccc(C(=O)N2C/C(=C\c3ccc([N+](=O)[O-])cc3)C(=O)/C(=C/c3ccc([N+](=O)[O-])cc3)C2)cc1`, the IC50 in experiment [1] is 40200 nM; in experiment [2], 39300 nM; in [3] it was 65000 nM.
For `CN(C)CCOc1ccc(C(=O)N2C/C(=C\c3ccccc3)C(=O)/C(=C/c3ccccc3)C2)cc1`, the IC50 is 580 nM in experiment [1], 1240 nM in [2] and 10200 nM in experiment [3].
In the case of `CCN(CC)CCOc1ccc(C(=O)N2C/C(=C\c3ccccc3)C(=O)/C(=C/c3ccccc3)C2)cc1`, the half-maximal inhibitory concentration (IC50) is 1170 nM in [4]; less than 10 nM in [5]; 1740 nM in experiment [6]; 1350 nM in [7]; 43 nM in experiment [8]; less than 10 nM in experiment [9]. For the same compound, the 50% inhibitory concentration (IC50) is less than 1380 nM in [11]; 1280 nM in [1]; 1650 nM in experiment [2]; 8230 nM in [3]; 2630 nM in experiment [12].
With `O=C1/C(=C/c2ccccc2)CN(C(=O)c2ccccc2)C/C1=C\c1ccccc1`, the half-maximal inhibitory concentration (IC50) came to 1700 nM in experiment [1], 1640 nM in experiment [2] and 12000 nM in experiment [3].
For `CC[N+](C)(CC)CCOc1ccc(C(=O)N2C/C(=C\c3ccc(Cl)cc3)C(=O)/C(=C/c3ccc(Cl)cc3)C2)cc1`, the IC50 in [1] came to 55800 nM; in experiment [2], 71200 nM; in experiment [3], 729000 nM.
Regarding `CCN(CC)CCOc1ccc(C(=O)N2C/C(=C\c3ccc(C)cc3)C(=O)/C(=C/c3ccc(C)cc3)C2)cc1`, the figures for the IC50 in [1], in experiment [2] and in [3] were 1320 nM, 1330 nM and 2280 nM, respectively.
Take `O=C1/C(=C/c2ccc([N+](=O)[O-])cc2)CN(C(=O)c2ccc(OCCN3CCOCC3)cc2)C/C1=C\c1ccc([N+](=O)[O-])cc1`: the IC50 came to 343 nM in experiment [1], 379 nM in experiment [2] and 6340 nM in [3].
As for `CCN(CC)CCOc1ccc(C(=O)N2C/C(=C\c3ccc([N+](=O)[O-])cc3)C(=O)/C(=C/c3ccc([N+](=O)[O-])cc3)C2)cc1`, the IC50 in experiment [1] amounted to 310 nM; in experiment [2], 340 nM; in [3], 3630 nM.
For the compound `O=C1/C(=C/c2ccc([N+](=O)[O-])cc2)CN(C(=O)c2ccc(OCCN3CCCCC3)cc2)C/C1=C\c1ccc([N+](=O)[O-])cc1`, the IC50 in experiment [1] was 330 nM; in [2], 315 nM; in [3], 4740 nM.
